Experimental data from ChEMBL document CHEMBL3244396, “Synthesis and antileukemic activity of 5-substituted 2,3-dihydro-6,7-bis(hydroxymethyl)-1H-pyrrolizine diesters” (J Med Chem, 1977).

Legend:
L1210 [1] = assay: Antileukemic activity against mouse L1210 cells allografted in female BDF1 mouse assessed as change in body weight at 200 mg/kg, ip administered daily for 9 days as Klucel suspension starting 24 hrs after tumor inoculation; assay type: functional; settings: route intraperitoneal
In short: (§1)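 Ascitic fluid carrying L1210 cells was inoculated ip. Compound was given ip as a Klucel (hydroxypropylcellulose) suspension in nine daily doses, starting 24 h after inoculation. Body-weight difference (treated minus control) was recorded on day 5. Survival was scored as %T/C of mean survival time.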

L1210 [2] = assay: Antileukemic activity against mouse L1210 cells allografted in female BDF1 mouse assessed as change in body weight at 50 mg/kg, ip administered daily for 9 days as Klucel suspension starting 24 hrs after tumor inoculation; assay type: functional; settings: route intraperitoneal; in short: as §1
P388 [3] = assay: Antitumor activity against mouse P388 cells allografted in female BDF1 mouse assessed as disease cures by measuring 30-days host survival at 25 mg/kg, ip administered daily for 9 days as Klucel suspension starting 24 hrs after tumor inoculation relative to control; assay type: functional; settings: route intraperitoneal
In short: (§2)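 P388 leukemia given as an ascitic fluid cell inoculum, ip, to mice of the strain and sex in each line. Nine daily ip doses were given in a Klucel (hydroxypropylcellulose) suspension, starting 24 h after inoculation. Read-out is median survival time as %T/C, with >125 taken as significant; a "cure" means 30-day survival.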

Mus musculus [4] = assay: Toxicity in male CDF1 mouse allografted with mouse P388 cells assessed as animal survival at 12.5 mg/kg, ip administered daily for 9 days as Klucel suspension starting 24 hrs after tumor inoculation; assay type: organism-based; design: dose 12.5 mg/kg, route intraperitoneal; settings: in vivo
In short: (§3)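 P-388 leukemia ascitic fluid inoculated ip. Compound given ip as a suspension in Klucel (hydroxypropylcellulose), once daily for nine doses beginning 24 h post-inoculation. Acute toxicity assessed as toxicity-day survivors per group. Survival was followed up to 30 days, with 30-day survival counted as "cure". Follows NCI screening protocols.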

P388 [5] = assay: Antitumor activity against mouse P388 cells allografted in male CDF1 mouse assessed as disease cures by measuring 30-days host survival at 12.5 mg/kg, ip administered daily for 9 days as Klucel suspension starting 24 hrs after tumor inoculation relative to control; assay type: functional; settings: route intraperitoneal; in short: as §2
Mus musculus [6] = assay: Toxicity in male CDF1 mouse allografted with mouse P388 cells assessed as animal survival at 25 mg/kg, ip administered daily for 9 days as Klucel suspension starting 24 hrs after tumor inoculation; assay type: organism-based; design: dose 25 mg/kg, route intraperitoneal; settings: in vivo; in short: as §3
P388 [7] = assay: Antitumor activity against mouse P388 cells allografted in male CDF1 mouse assessed as disease cures by measuring 30-days host survival at 50 mg/kg, ip administered daily for 9 days as Klucel suspension starting 24 hrs after tumor inoculation relative to control; assay type: functional; settings: route intraperitoneal; in short: as §2
L1210 [8] = assay: Antileukemic activity against mouse L1210 cells allografted in female BDF1 mouse assessed as host mean survival time at 50 mg/kg, ip administered daily for 9 days as Klucel suspension starting 24 hrs after tumor inoculation relative to control; assay type: functional; settings: route intraperitoneal
In short: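 L1210 leukemia given as an ascitic fluid cell inoculum, ip, to mice of the strain and sex in each line. Test material was given ip for nine daily doses starting 24 h after inoculation, in a Klucel (hydroxypropylcellulose) suspension. Read-out is mean survival time as %T/C versus controls, with >125 taken as significant.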

P388 [9] = assay: Antitumor activity against mouse P388 cells allografted in female BDF1 mouse assessed as change in body weight at 12.5 mg/kg, ip administered daily for 9 days as Klucel suspension starting 24 hrs after tumor inoculation; assay type: functional; settings: route intraperitoneal
In short: (§4)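 Ascitic fluid carrying P388 cells was inoculated ip. Compound was given ip in nine daily doses, starting 24 h after inoculation, in Klucel (hydroxypropylcellulose) suspension or in saline with Tween-80. Body-weight difference (treated minus control) was recorded on day 5. Survival was scored as %T/C of median survival time, and 30-day survival counted as cure.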

P388 [10] = assay: Antitumor activity against mouse P388 cells allografted in female CDF1 mouse assessed as change in body weight at 100 mg/kg, ip administered daily for 9 days as Klucel suspension starting 24 hrs after tumor inoculation; assay type: functional; settings: route intraperitoneal; in short: as §4
P388 [11] = assay: Antitumor activity against mouse P388 cells allografted in female CDF1 mouse assessed as change in body weight at 50 mg/kg, ip administered daily for 9 days as Klucel suspension starting 24 hrs after tumor inoculation; assay type: functional; settings: route intraperitoneal; in short: as §4

CC(=O)OCc1c(COC(C)=O)c(-c2ccccc2)n2c1CCC2
Activity (L1210 [1]): -2.8 g
Activity (L1210 [2]): -2.6 g
T/C (P388 [3]): 133%
Activity (Mus musculus [4]): Non-toxic
T/C (P388 [5]): 110%
Activity (Mus musculus [6]): Non-toxic
T/C (P388 [7]): 87%
T/C (L1210 [8]): 114%
Activity (P388 [9]): -1.2 g
Activity (P388 [10]): -2.8 g
Activity (P388 [11]): -2.5 g
